From ChEMBL document CHEMBL1221398, “Chemical constituents of the deep reef caribbean sponges Plakortis angulospiculatus and Plakortis halichondrioides and their anti-inflammatory activities” (J Nat Prod, 2010)
Calls of active or inactive are those of the source. The calls are words filed in the database; no cut-off is given here.

Key:
[1] = Inhibition of NF-kappaB-mediaated transcription in human SW1353 cells by reporter gene assay; type: cell-based
Procedure, shortened: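 Luciferase reporter gene assay for NF-κB-mediated transcription in SW 1353 cells, with parthenolide as positive control. A luciferase construct carrying SP-1 binding sites served as a control for nonspecific transcription inhibition.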

[2] = Inhibition of LPS-induced NOS activity in mouse RAW264.7 cells; type: cell-based
Procedure, shortened: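 Mouse RAW 264.7 macrophages were stimulated with LPS. iNOS activity was read as the decrease in nitrite production relative to untreated vehicle controls, with L-NMMA as positive control. Compounds were tested up to 25 µg/mL.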

HL-60 [3] = experiment: Cytotoxicity against human HL60 cells up to 25 ug/mL
RAW264.7 = experiment: Cytotoxicity against mouse RAW264.7 cells up to 25 ug/mL
HL-60 [4] = experiment: Antioxidant activity against PMA-treated human HL60 cells assessed as inhibition of ROS generation
[5] = Homo sapiens, SW1353, read-out: IC50

IC50 [1, 5] | IC50 ([2]; read-out: IC50) | IC50 [2] | IC50 ([1]; sw1353) | Structure (SMILES) | Activity (HL-60 [3]) | Activity (RAW264.7) | Activity (HL-60 [4])
2.28 µM | 18.6 µM |  |  | CC1=C[C@](C)(/C=C(C)/C=C/c2ccccc2)[C@](C)(C(=O)O)[C@H]2C(C)=C[C@@H](C)[C@H]12 [27-NOR-ZYGGOMPHIC ACID B] | Non-toxic | Non-toxic | inactive
27.2 µM |  | Not Active |  | CCC1=C[C@@](/C=C/c2ccccc2)(CC)[C@](C)(C(=O)O)[C@H]2C(CC)=C[C@@H](C)[C@H]12 [SPICULOIC ACID B] | Non-toxic | Non-toxic | inactive
 |  |  |  | CC(=O)/C=C(/C)C(=O)/C(C)=C/C(C)=C/C(C)/C=C/c1ccccc1 (centres undefined) | Non-toxic | Non-toxic | inactive
 | 19.9 µM |  | Not Active | CCC1=C[C@@H](C)[C@@H]2C(C)=C[C@](C)(/C=C/C=C/c3ccccc3)[C@](C)(C(=O)O)[C@@H]12 [22-NOR-ZYGGOMPHIC ACID B] | Non-toxic | Non-toxic | inactive
25.8 µM | > 64.1 µM |  |  | CCC1=C[C@@H](C)[C@@H]2C(C)=C[C@](C)(/C=C(C)/C=C/c3ccccc3)[C@](C)(C(=O)O)[C@@H]12 [ZYGGOMPHIC ACID B] | Non-toxic | Non-toxic | inactive
27.9 µM | 30.4 µM |  |  | CC1=C[C@](C)(/C=C/C=C/c2ccccc2)[C@](C)(C(=O)O)[C@H]2C(C)=C[C@@H](C)[C@H]12 [22,27-DINOR-ZYGGOMPHIC ACID B] | Non-toxic | Non-toxic | inactive
25.6 µM | 64.1 µM |  |  | CCC(O)/C(C)=C/C(C)C(O)/C(C)=C/C(C)=C/C(C)/C=C/c1ccccc1 (centres undefined) | Non-toxic | Non-toxic | inactive
 | > 101 µM |  |  | CNC(=N)NCCC[C@H](N)C(=O)O [TILARGININE] | Non-toxic | Non-toxic | inactive
0.47 µM | 54.9 µM |  |  | CCC1=C[C@@H](C)[C@@H]2C(C)=C[C@@](/C=C/c3ccccc3)(CC)[C@](C)(C(=O)O)[C@@H]12 [24-NOR-SPICULOIC ACID B] | Non-toxic | Non-toxic | inactive
3.3 µM |  |  |  | C=C1C(=O)O[C@@H]2C3O[C@]3(C)CC/C=C(\C)CC[C@@H]12 (some centres undefined) | Non-toxic | Non-toxic | inactive
 |  |  |  | CC(=O)C/C(C)=C/C(C)/C=C/c1ccccc1 (centres undefined) | Non-toxic | Non-toxic | inactive
